{"source": "ChEMBL document CHEMBL4715822", "about": "“Structure-based lead optimization to improve antiviral potency and ADMET properties of phenyl-1H-pyrrole-carboxamide entry inhibitors targeted to HIV-1 gp120” (Eur J Med Chem, 2018)", "key": {"[1]": {"assay": "Apparent permeability across basolateral to apical side in human Caco2 cells incubated for 2 hrs by LC-MS/MS analysis", "format": "ADME, cell-based, Caco-2", "conditions": "caco-2, 2 h", "summary_of_the_method": "(§1)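 Caco-2 monolayers grown three weeks to differentiate; compound in transport buffer pH 7.4 (glucose, 10 mM HEPES, HBSS) added apical (A-B) or basal (B-A) side, with or without 100 μM verapamil; 2 h incubation, both sides sampled. Lucifer yellow 100 μM on A side checks integrity (≤2% transport). Papp = (dQ/dt)/(C0 × A); efflux ratio = Papp(B→A)/Papp(A→B).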"}, "[2]": {"system": "Human immunodeficiency virus 1", "assay": "Antiviral activity against clinical isolate HIV-1 93BR019 infected in human PBMC cells assessed as reduction in viral transmission to TZM-bl cells pretreated for 1 hr before viral transmission and further incubated for 48 hrs by luciferase based assay", "format": "functional, cell-based", "conditions": "Human immunodeficiency virus 1, 93BR019, PBMC"}, "[3]": {"system": "Human immunodeficiency virus 1", "assay": "Antiviral activity against clinical isolate HIV-1 93RW018 infected in human PBMC cells assessed as reduction in viral transmission to TZM-bl cells pretreated for 1 hr before viral transmission and further incubated for 48 hrs by luciferase based assay", "format": "functional, organism-based", "conditions": "Human immunodeficiency virus 1, 93RW018, PBMC"}, "[4]": {"system": "Human immunodeficiency virus 1", "assay": "Antiviral activity against pseudovirus HIV-1 HXB-2 harboring Env M426L mutant infected in human U87.CD4.CXCR4 cells assessed as reduction in viral infection pretreated for 30 mins before viral infection and measured after 3 days by luciferase based assay", "format": "functional, cell-based, M:B_HXB2R", "summary_of_the_method": "(§2)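 Pseudoviruses made in HEK293T by co-transfecting an Env-deleted backbone (pSG3Δenv or pNL4-3.Luc.R-.E-) with an HXB-2 Env plasmid carrying single or double substitutions; Env sequences confirmed by sequencing. Virus pretreated 30 min with graded compound, added to U87-CD4-CXCR4 cells (1 × 10⁴/well, plated overnight), incubated 3 days. Cells lysed, luciferase measured, IC50 calculated.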"}, "[5]": {"system": "Human immunodeficiency virus 1", "assay": "Antiviral activity against pseudovirus HIV-1 HXB-2 harboring Env S375W mutant infected in human U87.CD4.CXCR4 cells assessed as reduction in viral infection pretreated for 30 mins before viral infection and measured after 3 days by luciferase based assay", "format": "functional, cell-based, M:B_HXB2R", "summary_of_the_method": "as §2"}, "[6]": {"system": "Human immunodeficiency virus 1", "assay": "Antiviral activity against pseudovirus HIV-1 HXB-2 harboring Env A204D mutant infected in human U87.CD4.CXCR4 cells assessed as reduction in viral infection pretreated for 30 mins before viral infection and measured after 3 days by luciferase based assay", "format": "functional, cell-based, M:B_HXB2R", "summary_of_the_method": "as §2"}, "[7]": {"system": "Human immunodeficiency virus 1", "assay": "Antiviral activity against pseudovirus HIV-1 HXB-2 harboring Env S375Y mutant infected in human U87.CD4.CXCR4 cells assessed as reduction in viral infection pretreated for 30 mins before viral infection and measured after 3 days by luciferase based assay", "format": "functional, cell-based, M:B_HXB2R", "summary_of_the_method": "as §2"}, "[8]": {"assay": "Apparent permeability across apical to basolateral side in human Caco2 cells incubated for 2 hrs by LC-MS/MS analysis", "format": "ADME, cell-based, Caco-2", "conditions": "caco-2, 2 h", "summary_of_the_method": "as §1"}}}
{"smiles": "COc1cnc(-n2cnc(C)n2)c2[nH]cc(C(=O)C(=O)N3CCN(C(=O)c4ccccc4)CC3)c12", "values": [{"measurement": "Papp", "setting": "[1]", "result": "32 10^-6 cm/s"}, {"measurement": "IC50", "setting": "[2]", "result": 100, "unit": "nM"}, {"measurement": "IC50", "setting": "[3]", "result": 100, "unit": "nM"}, {"measurement": "IC50", "setting": "[4]", "result": 230, "unit": "nM"}, {"measurement": "IC50", "setting": "[5]", "result": "> 1000", "unit": "nM"}, {"measurement": "IC50", "setting": "[6]", "result": "> 1000", "unit": "nM"}, {"measurement": "IC50", "setting": "[7]", "result": "> 1000", "unit": "nM"}, {"measurement": "Papp", "setting": "[8]", "result": "9.27 10^-6 cm/s"}]}
